Published values of several laboratories.
Lines come from different studies, so protocols differ.
Technique: competition with immobilised ligand
JAK3: Tyrosine-protein kinase JAK3 (JAK3, Homo sapiens, UniProt P52333)
JAK3 JH1: Tyrosine-protein kinase JAK3, JH1 (JAK3, Homo sapiens, UniProt P52333)

CC(C)(C)c1ccc(-c2nc(CBr)nn2-c2cccc(O)c2)cc1  remaining binding (JAK3; cell-free assay; 10 µM): 65%
Nc1ncc2c(n1)-c1c([nH]c3ccc(C#CC4CC4)cc13)CCCC2  remaining binding (JAK3 JH1; binding; 1 µM): 80%
COc1ncc2cc3ccccc3nc2c1C#N  remaining binding (JAK3 JH1; cell-free assay; 5 µM): 63%
CCN1CCN(Cc2ccc(C(=O)Nc3ccc(C)c(Oc4ccc5c(c4)CC(=O)N5)c3)cc2C(F)(F)F)CC1  remaining binding (JAK3 JH1; binding; 1 µM): 97%
CN(C)c1nccc(-c2cnn3ncccc23)n1  remaining binding (JAK3 JH1; cell-free assay; 1 µM): 0%
O=C(c1ccc(Nc2ncc(Cl)c(-c3cc4ccccc4s3)n2)cc1)N1CCC(N2CCCC2)CC1  remaining binding (JAK3 JH1; binding; 1 µM): 0%
COc1ccnn2ncc(-c3ccnc(N(C)C)n3)c12  remaining binding (JAK3 JH1; cell-free assay; 1 µM): 94%
C[C@@H](c1ccc(-n2cnc3c(N)ncnc32)cc1)N1CCc2nn(C)c(Cc3ccccc3)c2C1=O  remaining binding (JAK3 JH1; binding; 0.1 µM): 96%
C[C@@]1(Cc2ccc(C#N)cc2)C(=O)N(c2cc(Cl)cc(Cl)c2)c2ncc(C(=O)NC3(c4nc(C5CCC5)no4)CC3)n21  remaining binding (JAK3 JH1; cell-free assay; 1 µM): 100%
c1cncc(-c2cccc(Nc3nccc(NC4CCCCC4)n3)c2)c1  remaining binding (JAK3 JH1; binding; 10 µM): 6.4%
CC(=O)N1CCC(c2ccc(C(=O)NC(=N)N)cc2C(F)(F)F)CC1  remaining binding (JAK3 JH1; cell-free assay; 1 µM): 100%
CC1CCCN1c1nccc(-c2cnn3ncccc23)n1 (stereo not shown)  remaining binding (JAK3 JH1; cell-free assay; 1 µM): 97%
Cc1noc([C@H]2C[C@@H](c3ccc(C(F)(F)F)cc3)CN(C(=O)N3CCS(=O)(=O)C3)C2)n1  remaining binding (JAK3 JH1; cell-free assay; 1 µM): 100%
CNC(=O)[C@@H]1CC[C@@H](n2c(-c3ccc4cnccc4c3)nc3ccc(C(=O)NCc4cccc(C(N)=O)c4)cc32)C1  remaining binding (JAK3 JH1; binding; 1 µM): 100%
N#CC1(c2ccccn2)CCN(Cc2cc(C(=O)N3CCCC3)c(=O)n3ccccc23)CC1  remaining binding (JAK3 JH1; cell-free assay; 1 µM): 100%
O=C(NCCCN1CCOCC1)c1ccc(Nc2nccc(-c3cc4ccccc4s3)n2)cc1  remaining binding (JAK3 JH1; binding; 1 µM): 6.4%
CS(=O)(=O)NCC[C@H](NC(=O)c1cncc2c1cnn2-c1ccc(F)cc1)c1ccnc(S(C)(=O)=O)c1  remaining binding (JAK3 JH1; cell-free assay; 1 µM): 100%
O=C(Nc1c[nH]nc1C(=O)NC1CCNCC1)c1cc(F)cc(F)c1  remaining binding (JAK3 JH1; binding; 1 µM): 100%
Cc1cnn2ncc(-c3ccnc(N(C)C)n3)c2c1  remaining binding (JAK3 JH1; cell-free assay; 1 µM): 91%
Cc1cnc(Nc2ccc(C(=O)N3CCC(N4CCCC4)CC3)cc2)nc1-c1cc2ccccc2s1  remaining binding (JAK3 JH1; binding; 1 µM): 0%
CNC(=O)c1ccc(Nc2ncc(C(F)(F)F)c(NCc3nccnc3N(C)S(C)(=O)=O)n2)cc1  remaining binding (JAK3; binding; 1 µM): 8.2%
C[C@@H]1CN(c2ccc3ncc(-c4ccc5[nH]nc(C6CC6)c5c4)n3n2)C[C@H](C)O1  remaining binding (JAK3; binding; 50 nM): 76%
